High-throughput results deposited in PubChem BioAssay by SRMLSC.
Ecoli WT growth: blocks growth of wild type E. coli BW25113 | E. coli BW25113 growth inhibition, OD600 | inhibition, % at 10 µM | 20,000 compounds, 0.05% hits | AID 552; in the data active = inhibition above about 40%;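 note: bacteria exposed to compound for 20 hours at 37 °C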
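Assay system: Bacterial strain in a whole-cell growth screen | Amount: Inoculum from a 1:1000 dilution of a 1.5 h subculture | Detection: Absorbance at 615 nm as a measure of bacterial growth | Timing: 20 h exposure, 37 °C | Buffer or medium: LB plus kanamycin 50 µg/mL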
Large screens that a line does not name were inactive. The full list was thinned out, with hits kept by preference.

COc1ccc(OC)c(S(=O)(=O)N2CCC(C(=O)N3CCc4ccccc4C3)CC2)c1	none
COc1cc(OC)cc(C(=O)N2c3ccc(F)cc3CCC2C)c1 (stereo not given)	none
COC(=O)c1ccc2c(=O)n(CCN3CCOCC3)c(=S)[nH]c2c1	none
CC1=C(C(=O)Nc2cccc(C)n2)C(c2ccc3c(c2)OCO3)C2=C(CC(c3ccco3)CC2=O)N1 (stereo not given)	none
O=S(=O)(Nc1ccc2c(c1)OCO2)c1ccc(Br)s1	none
CCOC(=O)c1cn(CC)c2cc(N3CCOCC3)c(F)cc2c1=O	none
CS(=O)(=O)N1CCC(C(=O)Nc2ccc(Br)cc2F)CC1	none
Cc1nn(-c2ccc(F)cc2)c2c1cc(C#N)c1nc3ccccc3n12	none
CCn1cc(C(=O)OCc2ccc(F)cc2)c(=O)c2ccc(C)nc21	none
O=C(COc1cccc(C(F)(F)F)c1)Nc1ccc(S(=O)(=O)N2CCCC2)cc1	none
Cc1ccccc1OCCNC(=O)CNC(=O)c1ccccc1O	none
COC(=O)c1[nH]c2ccc(C)cc2c1NC(=O)CN1CCCc2ccccc21	none
CCN1CCN(c2cc3c(cc2F)c(=O)c(C(=O)O)cn3C2CC2)CC1	Ecoli WT growth 72
CCCCC(=O)Nc1ccc(NC(=O)C2CC2)nc1	none
O=C(CN1CCCCC1)Nc1cccc(Br)c1	none
COCCN1C(=O)C(=O)/C(=C(/O)c2cccc(S(=O)(=O)N(C)C)c2)C12C(=O)N(C)c1ccccc12 (stereo not given)	none
CCCCNC(=O)Nc1ccnn1C1CCCCC1	none
CCN1CCN(C(=O)c2cn(CC)c3ccc(S(=O)(=O)N(C)C)cc3c2=O)CC1	none
Cc1ccc2nc(Nc3ccc4[nH]c(=O)[nH]c4c3)c(-n3nc(C)cc3C)nc2c1	none
Cc1nnc(Sc2nc(Sc3nnc(C)s3)nc(N3CCN(C)CC3)n2)s1	none
Cc1cc(C(=O)NCCCN2CCCC2=O)no1	none
O=C(NCC(=O)N(c1ccc2c(c1)OCCO2)C(C(=O)NC1CCCC1)c1ccco1)c1ccco1 (stereo not given)	none
O=C(CSc1ccccc1C(=O)NCCCN1CCCC1=O)NCc1ccco1	none
CC(C)NC(=O)CSc1nnc(-c2ccc(C(C)(C)C)cc2)n1C	none
CS(=O)(=O)N(CC(=O)NCc1ccc2c(c1)OCO2)Cc1ccc(Cl)cc1	none
N#C/C(C(=O)N1CCOCC1)=C1/SC=C(c2ccccc2)N1c1ccccc1	none
CC1=C(C(=O)OC2CCCC2)C(c2ccc(C)o2)C2=C(CC(c3cccs3)CC2=O)N1 (stereo not given)	none
Cc1ccccc1NC(=O)CCC(=O)OCCCC(F)(F)C(F)(F)F	none
CCOC(=O)Cn1cnc2sc3c(c2c1=O)CCC3	none
COc1ccccc1-n1c(=O)oc2ccc(Cl)cc2c1=O	none
c1ccc2c(-c3nc(C4CCCCC4)no3)cc(-c3ccncc3)nc2c1	none
CCN(CC)CCNC(=O)c1ccc(CS(=O)(=O)c2ccc(Br)cc2)o1	none
CCOc1cc(C)c(Cl)cc1S(=O)(=O)NCC1CCCO1 (stereo not given)	none
O=C(O)c1cccnc1SC1CC(=O)N(Cc2ccccc2)C1=O (stereo not given)	none
CC1C(O)=C(c2nc3ccccc3[nH]2)C(=N)N1c1ccccc1 (stereo not given)	none
CCCCCn1c(=NC(C)=O)c(C#N)cc2c(=O)n3cccc(C)c3nc21	none
Cc1ccc(NC(=O)CN(C)S(=O)(=O)c2cccc3nsnc23)cc1Cl	none
CCOC(=O)N1CCN(c2cc3nccnc3cc2F)CC1	none
O=C(CNS(=O)(=O)c1ccccc1)NCc1ccccn1	none
O=C(Nc1nccs1)c1ccc(COc2ccccc2Br)o1	none
CS(=O)(=O)N(CC(=O)NC1CCCC1)c1ccc2c(c1)OCCO2	none
CC1CCc2cc(F)cc3c(=O)c(C(=O)O)cn1c23 (stereo not given)	Ecoli WT growth 44
CC1CCc2cc(F)cc3c(O)c(C(=O)NCC4CCCO4)c(=O)n1c23 (stereo not given)	none
CCOC(=O)N1CCN(C(=O)c2cn(CC)c3cc(N4CCN(C)CC4)c(F)cc3c2=O)CC1	Ecoli WT growth 71
COc1ccc(OC)c(-n2c(-c3cccc(O)c3)n[nH]c2=S)c1	none
O=C(NCc1ccccc1)N1CCn2c(nc3ccccc32)C1	none
O=S(=O)(c1ccc(OCC(O)CN2CCc3ccccc3C2)cc1)N1CCOCC1 (stereo not given)	none
O=c1[nH]c(N2CCCCC2)nc2c1CCCC2	none
O=C(CN1CCCC1=O)NC1(C(F)(F)F)NC(=O)N(Cc2ccccc2)C1=O (stereo not given)	none
COc1ccc(OC)c(S(=O)(=O)N2c3cc(F)ccc3CCC2C)c1 (stereo not given)	none
CSCCC(NC(=O)c1ccccc1)C(=O)NCc1ccco1 (stereo not given)	none
CC(C)(C)C(=O)CNS(=O)(=O)c1ccc(S(=O)(=O)NC2CCCC2)cc1	none
O/N=C/c1ccc(OCC(O)COc2ccc(/C=N/O)cc2)cc1	none
COc1ccc(CCN2C(=O)C3C4C=CC(C4)C3C2=O)cc1OC (stereo not given)	none
CCn1cc(C(=O)O)c(=O)c2cc(F)c(N3CCNCC3)nc21	Ecoli WT growth 75
CCCc1nnc(SCc2ccc(OC)cc2)n1N	none
CCn1cc(C(=O)O)c(=O)c2ccc(C)nc21	none
CCOC(=O)N1CCN(Cc2nc(-c3ccc(C)cc3)no2)CC1	none
CCOC(=O)N1CCN(C(=O)c2ccc3c(=O)n(CCc4ccccc4)c(=O)[nH]c3c2)CC1	none
O=C(CCn1c(=O)sc2ccccc21)NCc1ccc2c(c1)OCO2	none
CCn1ncc(C2=NOC(C(=O)NCc3ccc(Cl)cc3)C2)c1C (stereo not given)	none
CCC(=O)c1cc(F)c(N2CCN(C(=O)Cc3ccccc3)CC2)cc1C	none
O=C(Nc1ccc(S(=O)(=O)N2CCOCC2)cc1)c1ccc(Br)o1	none
Cc1ccc(C(=O)CCNc2ccc(F)c(Cl)c2)o1	none
N#CC1=C(N)N(c2ccc(Oc3ccccc3)cc2)C(=O)C1	none
O=C(COc1cc(Cl)ccc1Cl)Nc1nnc(CC(=O)N2CCOCC2)s1	none
Cc1cc(Nc2ccccc2N2CCOCC2)n2ncnc2n1	none
CCOc1ccc(NC(=O)CN(C)CC(=O)NC2CCCc3ccccc32)cc1OCC (stereo not given)	none
CCCCC12CN3CC(C)(CN(C1)C31C(=O)N(C)c3ccc(C)cc31)C2=O (stereo not given)	none
CC12C(=O)N(c3nccs3)C(=O)C1C1C=CC2C1 (stereo not given)	none
